Test results taken from ChEMBL document CHEMBL4052646, “Synthesis of nοvel artemisinin dimers with polyamine linkers and evaluation of their potential as anticancer agents” (Bioorg Med Chem, 2017).
pIC50: −log10 of the molar value. The source made the active and inactive calls. No cut-off for these calls is given here.

Assays:
MCF7 [1] = assay: Cytotoxicity against human MCF7 cells assessed as reduction in cell number after 48 hrs by MTT assay; format: functional, cell-based; conditions: for pIC50: MCF7, 48 h
Outline: (§1)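 Cells seeded at 10×10^3 (MCF7) or 15×10^3 (HUVEC, primary from umbilical cords, passages 2-3) per well, exposed to agents at different concentrations up to 10 µM for 48 h. MTT added at 1/10 medium volume, 2 h at 37°C, formazan dissolved in acidified isopropanol, absorbance read at 490 nm. Confirmed by haemocytometer counts. IC50 and maximal percent decrease interpolated from graphs. Mean ± S.E.M. versus untreated cells.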

MCF7 [2] = assay: Decrease in pleiotrophin protein expression in human MCF7 cell lysate at 10 uM after 24 hrs by Western blot analysis; format: functional, cell-based
Outline: (§2)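 MCF7 cells treated with 10 µM agent for 24 h. PTN in the whole conditioned medium was captured on heparin-Sepharose for 16 h at 4°C and eluted in reducing Laemmli buffer. Lysates were run in parallel. Blots were probed with mouse anti-PTN (1:1,000), normalised to β-actin, and quantified by densitometry as percent of untreated (n=3).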

MCF7 [3] = assay: Induction of apoptosis in human MCF7 cells at 10 uM after 48 hrs by Annexin V-FITC/PI staining based flow cytometry; format: functional, cell-based
HUVEC [4] = assay: Cytotoxicity against HUVEC assessed as reduction in cell number at 10 uM after 48 hrs by MTT assay; format: functional, Homo sapiens; outline: as §1
HUVEC [5] = assay: Cytotoxicity against HUVEC assessed as reduction in cell number after 48 hrs by MTT assay; format: functional, cell-based; conditions: Homo sapiens; outline: as §1
Chorioallantoic membrane = assay: In vivo antiangiogenic activity in Leghorn chicken embryo chorioallantoic membrane assessed as decrease in total vessel length at 10 nmol/egg after 48 hrs relative to control; format: functional, Gallus gallus; parameters: scale not given: the % may be the effect or the level left
Outline: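 Windows opened in fertilized Leghorn eggs on day 4. On day 9, agent in 20 µl PBS applied to 1 cm² of CAM inside a plastic ring. After 48 h at 37°C, CAMs fixed in situ, excised and air-dried. Total vessel length measured by image analysis as percent change versus control. At least three experiments, 10–20 eggs per point.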

MCF7 [6] = assay: Induction of ROS production in human MCF7 cells after 4 to 6 hrs by carboxy-H2DCFDA dye based fluorescence assay; format: functional, cell-based
Outline: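 MCF7 cells seeded at 15×10^3/well, exposed to agents 24 h later for 4 h. After PBS washes, cells loaded with 50 µM carboxy-H2DCFDA for 15 min in the dark. Fluorescence read at excitation 492–495 nm and emission 517–527 nm.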

MCF7 [7] = assay: Cytotoxicity against human MCF7 cells assessed as reduction in cell number at 10 uM after 48 hrs by MTT assay; format: functional; outline: as §1
MCF7 [8] = assay: Induction of necrosis in human MCF7 cells at 10 uM after 48 hrs by Annexin V-FITC/PI staining based flow cytometry; format: functional, cell-based
MCF7 [9] = assay: Decrease in pleiotrophin secretion in conditioned media of human MCF7 cells at 10 uM after 24 hrs by Western blot analysis; format: functional, cell-based; outline: as §2
MCF7 [10] = assay: Cytotoxicity against human MCF7 cells assessed as reduction in cell number at 10 uM cotreated with spermidine after 48 hrs by MTT assay; format: functional, cell-based
Outline: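 MCF7 cells given the conjugate, the unconjugated artemisinin derivative, spermidine, or the derivative plus spermidine, each at 10 µM, for 48 h. Cell number measured by MTT at 490 nm after formazan solubilisation in acidified isopropanol. Reported as mean ± S.E.M. relative to untreated cells.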

C[C@@H]1CC[C@H]2[C@@H](C)C(=O)O[C@@H]3O[C@@]4(C)CC[C@@H]1[C@]32OO4 [ARTEMISININ]
Activity (MCF7 [1]): Dose-dependent effect | Activity (MCF7 [2]): Active | Activity (MCF7 [3]): inactive | Efficacy (HUVEC [4]): 22% | pIC50 (HUVEC [5]): 5.96 | Activity (Chorioallantoic membrane): 6.3% | Activity (MCF7 [6]): Active | Efficacy (MCF7 [7]): 14% | Activity (MCF7 [8]): inactive | Activity (MCF7 [9]): Active

COC(=O)N(CCCCNC(=O)OCCOCCN1C(=O)[C@H](C)[C@@H]2CC[C@@H](C)[C@@H]3CC[C@@]4(C)OO[C@]32[C@H]1O4)CCCNC(=O)OCCOCCN1C(=O)[C@H](C)[C@@H]2CC[C@@H](C)[C@@H]3CC[C@@]4(C)OO[C@]32[C@H]1O4
Activity (MCF7 [1]): Dose-dependent effect | pIC50 (MCF7 [1]): 6.00 | Efficacy (MCF7 [7]): 39%

COC(=O)N(CCCCNC(=O)OCCOCCO[C@H]1O[C@@H]2O[C@@]3(C)CC[C@H]4[C@H](C)CC[C@@H]([C@H]1C)[C@@]24OO3)CCCNC(=O)OCCOCCO[C@H]1O[C@@H]2O[C@@]3(C)CC[C@H]4[C@H](C)CC[C@@H]([C@H]1C)[C@@]24OO3
Efficacy (MCF7 [7]): 11.2%

C[C@H]1[C@@H](OCCOCCOC(=O)NCCCCNC(=O)OCCOCCO[C@H]2O[C@@H]3O[C@@]4(C)CC[C@H]5[C@H](C)CC[C@@H]([C@H]2C)[C@@]35OO4)O[C@@H]2O[C@@]3(C)CC[C@H]4[C@H](C)CC[C@@H]1[C@@]24OO3
Activity (MCF7 [1]): Dose-dependent effect | pIC50 (MCF7 [1]): 6.00 | Efficacy (MCF7 [7]): 50%

COC(=O)N(CCCCN(CCCNC(=O)OCCOCCN1C(=O)[C@H](C)[C@@H]2CC[C@@H](C)[C@@H]3CC[C@@]4(C)OO[C@]32[C@H]1O4)C(=O)OC)CCCNC(=O)OCCOCCN1C(=O)[C@H](C)[C@@H]2CC[C@@H](C)[C@@H]3CC[C@@]4(C)OO[C@]32[C@H]1O4
Activity (MCF7 [1]): Dose-dependent effect | pIC50 (MCF7 [1]): 6.00 | Efficacy (MCF7 [7]): 48%

COC(=O)N(CCCCN(CCCNC(=O)OCCC[C@H]1O[C@@H]2O[C@@]3(C)CC[C@H]4[C@H](C)CC[C@@H]([C@H]1C)[C@@]24OO3)C(=O)OC)CCCNC(=O)OCCC[C@H]1O[C@@H]2O[C@@]3(C)CC[C@H]4[C@H](C)CC[C@@H]([C@H]1C)[C@@]24OO3
Activity (MCF7 [1]): Dose-dependent effect | pIC50 (MCF7 [1]): 6.00 | Activity (MCF7 [2]): Active | Activity (MCF7 [3]): inactive | Efficacy (HUVEC [4]): 27% | pIC50 (HUVEC [5]): 5.12 | Activity (Chorioallantoic membrane): 22% | Activity (MCF7 [6]): Active | Efficacy (MCF7 [7]): 70% | Activity (MCF7 [8]): inactive | Activity (MCF7 [9]): Active

COC(=O)N(CCCCN(CCCNC(=O)OCCOCCO[C@H]1O[C@@H]2O[C@@]3(C)CC[C@H]4[C@H](C)CC[C@@H]([C@H]1C)[C@@]24OO3)C(=O)OC)CCCNC(=O)OCCOCCO[C@H]1O[C@@H]2O[C@@]3(C)CC[C@H]4[C@H](C)CC[C@@H]([C@H]1C)[C@@]24OO3
Activity (MCF7 [1]): Dose-dependent effect | pIC50 (MCF7 [1]): 6.00 | Efficacy (MCF7 [7]): 64%

COC(=O)N(CCCCNC(=O)OCCC[C@H]1O[C@@H]2O[C@@]3(C)CC[C@H]4[C@H](C)CC[C@@H]([C@H]1C)[C@@]24OO3)CCCNC(=O)OCCC[C@H]1O[C@@H]2O[C@@]3(C)CC[C@H]4[C@H](C)CC[C@@H]([C@H]1C)[C@@]24OO3
Activity (MCF7 [1]): Dose-dependent effect | pIC50 (MCF7 [1]): 6.00 | Activity (MCF7 [2]): Active | Activity (MCF7 [3]): inactive | Efficacy (HUVEC [4]): 35% | pIC50 (HUVEC [5]): 5.92 | Activity (Chorioallantoic membrane): 12% | Activity (MCF7 [6]): inactive | Efficacy (MCF7 [7]): 76% | Activity (MCF7 [8]): inactive | Activity (MCF7 [9]): Active

C[C@@H]1CC[C@H]2[C@@H](C)C(=O)N(CCOCCOC(=O)NCCCCNC(=O)OCCOCCN3C(=O)[C@H](C)[C@@H]4CC[C@@H](C)[C@@H]5CC[C@@]6(C)OO[C@]54[C@H]3O6)[C@@H]3O[C@@]4(C)CC[C@@H]1[C@@]23OO4
Activity (MCF7 [1]): Dose-dependent effect | pIC50 (MCF7 [1]): 6.00 | Activity (MCF7 [2]): Active | Activity (MCF7 [3]): inactive | Efficacy (HUVEC [4]): 23% | pIC50 (HUVEC [5]): 5.64 | Activity (MCF7 [6]): Active | Efficacy (MCF7 [7]): 52% | Activity (MCF7 [8]): inactive | Activity (MCF7 [9]): Active

C[C@H]1[C@@H](CCCOC(=O)NCCCCNC(=O)OCCC[C@H]2O[C@@H]3O[C@@]4(C)CC[C@H]5[C@H](C)CC[C@@H]([C@H]2C)[C@@]35OO4)O[C@@H]2O[C@@]3(C)CC[C@H]4[C@H](C)CC[C@@H]1[C@@]24OO3
Activity (MCF7 [1]): Dose-dependent effect | pIC50 (MCF7 [1]): 6.00 | Activity (MCF7 [2]): Active | Activity (MCF7 [3]): inactive | Efficacy (HUVEC [4]): 27% | pIC50 (HUVEC [5]): 5.44 | Activity (Chorioallantoic membrane): 14.3% | Activity (MCF7 [6]): Active | Efficacy (MCF7 [7]): 61% | Activity (MCF7 [8]): inactive | Activity (MCF7 [9]): Active

C[C@H]1[C@@H](CCCO)O[C@@H]2O[C@]3(C)CC[C@H]4[C@H](C)CC[C@@H]1[C@@]24OO3
Activity (MCF7 [10]): inactive

C[C@H]1[C@@H](O)O[C@@H]2O[C@@]3(C)CC[C@H]4[C@H](C)CC[C@@H]1[C@@]24OO3 [ARTENIMOL]
Efficacy (HUVEC [4]): 28% | pIC50 (HUVEC [5]): 5.85 | Activity (Chorioallantoic membrane): 2.8%
